Published values gathered from unrelated publications.
Protocols differ between the studies behind these lines.
Target: Serine/threonine-protein kinase 35 (STK35, Homo sapiens, UniProt Q8TDR2)

For `CN1CCN(c2cnc3c(C4CCN(C(=O)c5ccc(OC(F)(F)F)cc5N)CC4)ncnc3c2)CC1`, the remaining binding was 100% (cell-free assay; competition with immobilised ligand; 1 µM).
For `O=C(c1ccc(Nc2nccc(-c3cc4ccccc4s3)n2)cc1)N1CCC(N2CCCC2)CC1`, the remaining binding was 100% (binding; competition with immobilised ligand; 1 µM).
The remaining binding of `O=C(Nc1cccnn1)N1CCC(=Cc2cccc(Oc3ccc(C(F)(F)F)cn3)c2)CC1` is reported as 100% (cell-free assay; competition with immobilised ligand; 1 µM).
With `COc1cnc(Nc2cccc(S(N)(=O)=O)c2)nc1N1CCN(c2ccccc2)C(=O)C1` the remaining binding was 100% (binding; competition with immobilised ligand; 1 µM).
With `O=C(NCCCN1CCOCC1)c1ccc(Nc2ncc(Cl)c(-c3ccc(Cl)s3)n2)cc1` the remaining binding was 100% (binding; competition with immobilised ligand; 1 µM).
`CCN1CCN(Cc2ccc(C(=O)Nc3ccc(C)c(Oc4ccc5c(c4)CC(=O)N5)c3)cc2C(F)(F)F)CC1` gave a remaining binding of 72% (binding; competition with immobilised ligand; 1 µM).
For `CN(C)c1ncc(F)c(-c2cnn3ncccc23)n1`, the remaining binding was 100% (binding; 1 µM).
`NS(=O)(=O)c1cc(NC(=O)C2(c3ccccc3Cl)CC2)ccc1Oc1cccc(Cl)c1` gave a remaining binding of 94% (cell-free assay; competition with immobilised ligand; 1 µM).
The remaining binding of `CN(C)c1nccc(-c2cnn3ncccc23)n1` is reported as 100% (binding; 1 µM).
`CN(C(=O)c1ccccc1)c1cc(N(C)c2ccc3c(c2)CCc2ccc(C(=O)NCCN4CCOCC4)cc2C3=O)ccc1F` gave a remaining binding of 100% (cell-free assay; competition with immobilised ligand; 1 µM).
`O=C(NCC1CCOCC1)c1n[nH]cc1NC(=O)c1c(F)cccc1F` has a remaining binding of 92% (binding; competition with immobilised ligand; 1 µM).
`Cc1c[nH]c2nccc(Oc3c(F)cc(Nc4cc(Cl)nc(N)n4)cc3F)c12` gave a remaining binding of 94% (cell-free assay; competition with immobilised ligand; 0.1 µM).
The remaining binding of `CNC(=O)[C@@H]1CC[C@@H](n2c(-c3ccc4cnccc4c3)nc3ccc(C(=O)NCc4cccc(C(N)=O)c4)cc32)C1` is reported as 98% (binding; competition with immobilised ligand; 1 µM).
For `FC(F)(F)Oc1cccc(-c2cnc3ccc(-c4ccncc4)nn23)c1`, the remaining binding was 100% (binding; competition with immobilised ligand; 5 µM).
With `F[C@@H]1CCN(c2nccc(-c3cnn4ncccc34)n2)C1` the remaining binding was 100% (binding; 1 µM).
With `COc1cc(-c2cn(C3CCc4c(F)cccc4N(CC(F)(F)F)C3=O)nn2)ccc1-n1cnc(C)c1` (stereo not shown) the remaining binding was 100% (cell-free assay; competition with immobilised ligand; 1 µM).
`N[C@@H]1CCN(c2nccc(-c3cnn4ncccc34)n2)C1` gave a remaining binding of 100% (binding; 1 µM).
For `Cc1cnc(Nc2ccc(C(=O)N3CCC(N4CCCC4)CC3)cc2)nc1-c1cc2ccccc2s1`, the remaining binding was 79% (binding; competition with immobilised ligand; 1 µM).
`C[C@H]1CCN(c2nccc(-c3cnn4ncccc34)n2)C1` has a remaining binding of 100% (binding; 1 µM).
For `C=CC(=O)N1CCC(C(=O)NCC(=O)N2CCN(c3nc(-c4cnc(N)nc4C(F)F)nc(N4CCOCC4)n3)CC2)CC1`, the remaining binding was 93% (binding; competition with immobilised ligand; 1 µM).
`c1cnn2ncc(-c3ccnc(N4CCC45COC5)n3)c2c1` gave a remaining binding of 100% (binding; 1 µM).
`CCOC(=O)c1cc2cc(-c3cc(C(=O)NCc4ccc(C(=O)O)cc4)nn3C)ccc2[nH]1` has a remaining binding of 94% (cell-free assay; competition with immobilised ligand; 0.1 µM).
